# Shown are actives, neighbours in structure and some others; about 2.1% of the full set was active somewhere.
# Runt-SMMHC FRET: blocks binding of human RUNX1 Runt domain to CBFb-SMMHC; AID 1434; inhibition, % at 20 µM; 220,000 tested, 0.74% active; Cerulean-Runt/Venus-CBFb-SMMHC FRET ratio 530/480, 1 h; Q01196+Q13951;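 active = mean inhibition across duplicate retests at 20 µM reaching about 50%, limit read from the data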;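 note: 0% = DMSO wells and 100% = wells with excess untagged CBFb-SMMHC; inhibitors lower the FRET ratio by blocking Runt binding to CBFb-SMMHC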
# Target sequence (Q01196 whole entry, looked up, the tested form may be a part): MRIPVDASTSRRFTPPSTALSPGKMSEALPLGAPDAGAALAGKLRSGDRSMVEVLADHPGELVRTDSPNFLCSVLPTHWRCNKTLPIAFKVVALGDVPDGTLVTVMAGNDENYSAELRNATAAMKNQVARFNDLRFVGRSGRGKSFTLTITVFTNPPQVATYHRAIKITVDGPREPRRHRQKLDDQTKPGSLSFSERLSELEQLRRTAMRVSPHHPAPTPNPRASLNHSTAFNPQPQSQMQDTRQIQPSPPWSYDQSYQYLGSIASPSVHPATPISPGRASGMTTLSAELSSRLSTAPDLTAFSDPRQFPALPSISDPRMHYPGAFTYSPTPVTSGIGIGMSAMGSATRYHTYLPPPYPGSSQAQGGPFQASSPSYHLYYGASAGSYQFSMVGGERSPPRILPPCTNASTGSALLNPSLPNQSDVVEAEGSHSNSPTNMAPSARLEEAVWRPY
# Target sequence (Q13951 whole entry, looked up, the tested form may be a part): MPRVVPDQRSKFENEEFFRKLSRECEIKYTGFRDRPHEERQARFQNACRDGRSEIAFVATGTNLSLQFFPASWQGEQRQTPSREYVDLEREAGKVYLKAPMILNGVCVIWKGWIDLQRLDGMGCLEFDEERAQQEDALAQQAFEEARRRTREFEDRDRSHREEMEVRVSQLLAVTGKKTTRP
# MEX-5 binding: C. elegans MEX-5 TCR-2 RNA binding activity; MEX-5/FITC-TCR2 RNA binding, fluorescence polarization; active compounds read low; Q9XUB2; activity score (negative = inhibition of binding), % at 10 µM; 300,000 tested, 0.38% active;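 active = inhibition past about -25% in most replicates, and total fluorescence under double the plate's negative control median, limit read from the data; inconclusive = replicates evenly split on the limit, or fluorescence at least double controls; inactive = too little inhibition in most replicates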;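 note: 0% = DMSO and -100% = 5 µM competing unlabeled TCR2 RNA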
# RanGTP-Imp inh: disruptors of Ran-importin-beta complex formation – biochemical, FRET, CFP-Ran, YFP-importin-beta, homogeneous, primary screen. cell-free CFP-Ran/YFP-importin-beta FRET ratio. inhibition, % (no concentration beside the values). 300,000 tested, 1.1% active;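 active = more than half of the replicate wells show a fall in the fluorescence ratio signal beyond about 16%, limit read from the data, passing the limit was not always enough; inconclusive = exactly half of the replicate wells pass the set limit; inactive = fewer than half of replicates pass the limit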;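 note: 0% = DMSO wells and 100% = Ran loaded with GDP instead of GTP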
# proKLK7 act: activators of human kallikrein-7 zymogen. 370,000 tested, 0.9% active. activation, % at 7 µM. purified proKLK7, EDANS-DABCYL substrate fluorescence; 100% is mature enzyme control, 0% vehicle. AID 652039. P49862;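 active = activation above the mean of all tested compounds plus 3 SD, computed per campaign excluding outliers beyond control limits, cut at about 13% in these data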
# Runt-CBFb FRET: Runt domain-CBFb interaction inhibition. AID 1496. Q01196+Q13951. inhibition, % at 20 µM. Cerulean-Runt/Venus-CBFb FRET ratio 530/480, 1 h. 220,000 tested, 0.46% active;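 active = inhibition over about 50% at 20 µM in the single-dose screen, limit read from the data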;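 note: 0% = DMSO wells and 100% = excess unlabeled CBFb competitor control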
#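 System: Cerulean-labeled Runt domain protein | Quantity: 100 nM of each labeled protein | Schedule: 1 h compound exposure, room temperature | Detection: Fluorescence energy transfer, 422 nm excitation, 530/480 nm emission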
# proKLK7 act conf: confirmation of human kallikrein-7 zymogen activators. purified proKLK7, EDANS-DABCYL substrate fluorescence; scaled: vehicle 0, mature enzyme 100. 3,200 tested, 68% active. activation, % at 7 µM. AID 686949. shares compounds with proKLK7 act;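 active = activation, as change over the incubation, above the mean of all tested compounds plus 3 SD, cut at about 13% in these data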
# EDANS interfere: counter-screen for kallikrein-7 activators: EDANS-DABCYL optical interference; shares compounds with proKLK7 act; EDANS-DABCYL substrate fluorescence interference, no enzyme, 4 h; solvent 0%, active enzyme control 100%; activation, % at 7 µM; 3,200 tested, 80% active;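 active = activation above the all-compound mean plus 3 SD, ignoring values outside control-based bounds, cut at about 4.8% in these data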;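 note: value is the 4 h activation minus the activation read at time zero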
# An asterisk follows results filed as active; ? = inconclusive; / = no result shown.
SMILES,Runt-SMMHC FRET,MEX-5 binding,RanGTP-Imp inh,proKLK7 act,Runt-CBFb FRET,proKLK7 act conf,EDANS interfere
O=C1NC[C@H](Cc2ccccc2)N(CC2CCN(CCC34CC5CC(CC(C5)C3)C4)CC2)C1=O,/,/,/,0.4,/,/,/
O=C(Nc1nccs1)c1ccc(N2CCOCC2)c([N+](=O)[O-])c1,/,-0.1,?,13.1*,/,0.7,0.2
Cc1ccc(S(=O)(=O)N2CCC(NC(=O)c3cccc(C)c3)CC2)cc1,-1.3,0.2,1.5,0.1,-0.9,/,/
COc1ccccc1C(=O)N1CCCC(c2nc(-c3cccs3)no2)C1 (centres undefined),/,/,/,0.1,/,/,/
CS(=O)(=O)c1cccc(C(=O)Nc2ccc(-c3nc4ccccc4[nH]3)cc2)c1,/,-4.4,-0.2,83.7*,/,55.2*,63.1*
C[C@@H]1ON(C)[C@H]2C[C@H]3c4[nH]c5ccccc5c4CCN3C(=O)[C@@H]12,/,/,/,14.7*,/,2.6,2.3
N#CC1=C(N)C(C#N)(C#N)[C@H](c2ccncc2)[C@H]2CC3(CC=C12)OCCO3,-11.6,-8.5,-25.5,7.3,-8.1,/,/
COc1cccc(CN2C(=O)c3cccc(N)c3C2=O)c1,73.2*,-21.4,?,14.6*,4.9,76.0*,79.2*
C[C@@H]1[C@H](O)[C@@H](C)/C=C/C=C/C=C/C=C/C=C/C=C/C=C/[C@H](OC2O[C@H](C)[C@@H](O)[C@H](N)[C@@H]2O)C[C@@H]2O[C@](O)(C[C@@H](O)C[C@@H](O)[C@H](O)CC[C@@H](O)C[C@@H](O)CC(=O)O[C@H]1C)C[C@H](O)[C@H]2C(=O)O (some centres undefined),/,/,/,9.2,/,/,/
Cc1ccc(/C=C/C(=O)c2ccc(O)cc2)cc1,-4.7,0.9,-4.7,0.4,0.4,/,/
COC(=O)c1nc2ccc(N3CCOCC3)cc2c(C)c1C(=O)OC,-53.2,/,/,22.2*,-129.8,1.8,24.6*
Nc1nc2ncccc2cc1C(=O)c1c[nH]c2ccccc12,/,/,/,-0.3,/,/,/
CN(C)C(=O)c1cccc(-c2cnc3c(NC=O)cc(-c4ccccc4N(C)C)cn23)c1,/,/,/,105.1*,/,216.9*,237.1*
Cc1cc([N+](=O)[O-])nn1CC(=O)N1N=C(C(F)F)CC1(O)C(F)F (centres undefined),-2.3,-1.7,-1.7,0.6,-2.0,/,/
Cc1cccc(CN2CCc3c([nH]c4ccccc34)C2C(C)(C)C)n1 (centres undefined),/,-4.1,?,13.1*,/,7.3,11.7*
OCc1ccccc1-c1nc(NCC2CC2)nc2ccsc12,/,/,/,14.6*,/,-17.8,6.9*
CCOC(=O)C1CCN(C(=O)Nc2ccc3c(c2)nc(C)n3C)CC1,0.7,-0.4,0.0,-0.6,3.6,/,/
Cc1ccc(S(=O)(=O)N2C[C@H]3C(=O)C[C@@H](c4ccccc4)N(S(=O)(=O)c4ccccc4C)[C@H]3C[C@H]2c2ccccc2)cc1,/,/,/,-0.8,/,/,/
O=c1c(-c2ccc3c(c2)OCCO3)coc2c(CN3CCOCC3)c(O)ccc12,-2.9,-1.8,-1.9,13.4*,-1.6,20.5*,19.2*
COc1ccc(OC)c(/C=C/C(=O)Oc2ccc(C(C)=O)cc2)c1,/,-0.3,0.5,15.2*,/,25.0*,32.0*
COc1ccc2c(c1)OC(O)(C(F)F)CC2=O (centres undefined),1.7,1.0,2.8,0.1,3.2,/,/
C=CC(=O)NC1CCCCN(CC)C1=O (centres undefined),/,/,/,0.2,/,/,/
O=C(CSc1nnc2ccccn12)N1CCc2ccccc21,0.6,1.8,-0.1,0.3,0.3,/,/
COc1ccc(OC)c(/C=C/C(=O)OCC(=O)N2C(C)CCCC2C)c1 (centres undefined),/,/,/,12.9*,/,12.9*,14.6*
Cc1cccc(C(=O)NCCC(=O)NCc2ccccc2Cl)c1,/,/,/,0.8,/,/,/
O=C1NCCN1CCN1C(=O)c2ccccc2NC1c1ccccc1 (centres undefined),2.1,0.3,0.7,20.4*,2.6,29.9*,33.0*
Fc1cccc(CSc2nc3ccncc3[nH]2)c1,2.8,-0.3,-0.8,-0.1,1.0,/,/
C[C@H](CCCCC1(C)OCCO1)CCC(=O)N(c1ccccc1)c1ccccc1,/,/,/,0.6,/,/,/
Cc1cccc(CN2C(=O)N/C(=C/c3cc(C)n(-c4cc(C)ccn4)c3C)C2=O)c1,3.4,2.4,1.7,/,2.5,/,/
O=S1(=O)c2ccc(Br)cc2OC[C@@H](c2ccccc2)N1Cc1cn(Cc2ccccc2)nn1,/,/,/,0.1,/,/,/

# Source: PubChem (several laboratories)
